From the RNAGym collection of RNA variant scans (doi:10.1126/science.aae0568)
This sample holds only a part of the variants without activity.

B1: tRNA (parent)
chain: GUUCCGUUGGCGUAAUGGUAACGCGUCUCCCUCCUAAGGAGAAGACUGCGGGUUCGAGUCCCGUACGGAACG

Variants of: B1
Assay: yeast fitness relative to wild type (ratio to wild type); higher = fitter; tRNA-Arg(CCU), competitive growth, 37 C, YPD
Outline: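 Changes in genotype frequencies gave Darwinian fitness relative to wild type. Frequencies were read by 100-nucleotide paired-end sequencing of gene amplicons before and after pooled Saccharomyces cerevisiae strains, carrying tRNA-Arg(CCU) gene variants at the native locus, were competed in YPD at 37°C for 24 hours in six replicates. A genotype was kept only with ≥ 100 starting reads, and estimates < 0.5 were set to 0.5.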

| Variant | yeast fitness |
| --- | --- |
| C27A G38C G51C A69U | ≤ 0.5 |
| C27U A37G C55U | ≤ 0.5 |
| C27U C49U A57G | 0.703 |
| C27G C30G C31U A42G U54C | ≤ 0.5 |
| C27A C31G U54C | 0.744 |
| U28A C66A | 0.575 |
| C27G A36C | ≤ 0.5 |
| C27G C30U U32C G51C U64A | ≤ 0.5 |
| U28C A70U | 0.87 |
| C27A G39A A42C G48C C60U | ≤ 0.5 |
| C27G C34U A43C A57U G58A C62G | ≤ 0.5 |
| C27G A40C C55G | ≤ 0.5 |
| C27A G39C C46A | ≤ 0.5 |
| C27U C30U A42C C55U A70G | ≤ 0.5 |
| C27U C31A U53A | ≤ 0.5 |
| C27U A45C G48A A57U G67A | ≤ 0.5 |
| U26G C27A | 0.647 |
| C27U U53C G63A | ≤ 0.5 |
| U28C A69C | 0.94 |
| U28G A43G A45G C49U A57U | ≤ 0.5 |
| C27U U32A | 0.993 |
| C27A G52C | 0.562 |
| U26C G50A | 0.932 |
| C27A A43C U54C | 0.624 |

| Variant | yeast fitness |
| --- | --- |
| C27A A40G C61G | 0.614 |
| U26C G38C | 0.717 |
| U28A G50U | 0.622 |
| C27U G41C A65C | 0.588 |
| C27G A70U | 0.74 |
| U28C G58C | 0.912 |
| U28A C31U | 0.7 |
| U28C G52C | 0.668 |
| U28C G52A | 0.836 |
| C27G C61U A69U | 0.532 |
| U26C C29G A43U | ≤ 0.5 |
| C27A A65U | 0.678 |
| C27G C62U | 0.688 |
| U28C C31A C34G A45U | ≤ 0.5 |
| U28C G39C G44C | 0.529 |
| C27U C31G A43C C49G G52C U59A G68A | ≤ 0.5 |
| C27G A45C C49U G52A U59C | 0.6 |
| U26C C61U C62G | ≤ 0.5 |
| C27A G58C | 1.13 |
| U28G C29A C55A | ≤ 0.5 |
| C27U A45G U64A | 0.553 |
| C27G A45U | 0.656 |
| U28C U47A C49U G63C | 0.683 |
| U26G A36G | 0.914 |

| Variant | yeast fitness |
| --- | --- |
| C27A C29U G48A G68C | ≤ 0.5 |
| U28C U35G A69C | ≤ 0.5 |
| U26C C30U C46A U47G G50A | ≤ 0.5 |
| C27G A36C C46U G51C | 0.54 |
| C27U A36C A42U C46U C62U G63A | ≤ 0.5 |
| U26C C33G A36U A57U | ≤ 0.5 |
| C27U C31A U35C C55G C66U A70C | ≤ 0.5 |
| C27G U32A U54G | ≤ 0.5 |
| C27A A37U C49U C55U C60G A65C | ≤ 0.5 |
| C27G A40U | 0.682 |
| C27G A40G | 0.594 |
| C27U C29A A36U A40C G41A A65U | ≤ 0.5 |
| C27G C34G A37U | ≤ 0.5 |
| C27G C30U G56A | ≤ 0.5 |
| C27U A37U A69C | 0.608 |
| C27U U28A U32A C34U A36C U47C C55A | ≤ 0.5 |
| C27G A37G U64A | ≤ 0.5 |
| C27U G51C U59C | ≤ 0.5 |
| U28A A42U | 0.812 |
| U28A A42C | 0.797 |
| C27A C61U C66U | ≤ 0.5 |
| U26G G67C | 0.644 |
| U26G C33G U35A C55U A65C | ≤ 0.5 |
| C27U C46A A57C | 0.726 |

| Variant | yeast fitness |
| --- | --- |
| U26C C33G A45G | ≤ 0.5 |
| U28C G38C A45U G68A A69C | ≤ 0.5 |
| C27A U32G G51A G56C A70G | ≤ 0.5 |
| U26C U53C A57U C66G | ≤ 0.5 |
| C27A G38C | 0.609 |
| U28G A36U C60U | ≤ 0.5 |
| C27G C49U A65C | ≤ 0.5 |
| U28A C34U G41C G51A U53A U59C A70U | ≤ 0.5 |
| C27A A36C A42U | ≤ 0.5 |
| C27A C33G G39A C49G | ≤ 0.5 |
| C27A G39C C55G A70C | ≤ 0.5 |
| U26G G52A | 0.816 |
| U28C C34U | 0.71 |
| C27G G44C A45G | 0.53 |
| C27G C33U | 0.592 |
| C27U G50C A65C | ≤ 0.5 |
| C27U C31U G52C U59G | ≤ 0.5 |
| C27U G39A G68U | 0.54 |
| C27U U28C C49U U54A A57C U59C | 0.706 |
| C27G U28A C30G C31U | 0.51 |
| U28C A37C A69C | ≤ 0.5 |
| U26G C49G | 0.851 |
| U26G C49A | 0.703 |
| C27A U32A U59C | ≤ 0.5 |

| Variant | yeast fitness |
| --- | --- |
| U28C A42U A43G | 0.597 |
| U28A A37G G51C A57C | ≤ 0.5 |
| C27G A43C C60G | ≤ 0.5 |
| U28A C30G A36C | ≤ 0.5 |
| C27U G41A | 0.939 |
| C27G C31A A57U | 0.573 |
| U28C A42U A69U | 0.74 |
| U26C G48C G52C A57C G58A | ≤ 0.5 |
| C27G C33G C60U C61G | 0.503 |
| C27U A57U G58C | 0.667 |
| C27A A36U A37U G48C C61U | ≤ 0.5 |
| C27A C62G A65U | ≤ 0.5 |
| C27U A45U G52A | 0.63 |
| C27U C49G | 0.916 |
| C27U U47A G68C | ≤ 0.5 |
| C27G C49A G52C C60U | ≤ 0.5 |
| C27U U47C G68A | 0.672 |
| C27A U28C G67U A70G | ≤ 0.5 |
| C27G G44C | 0.569 |
| U26G G48A | 1.08 |
| U26G G48C | 0.805 |
| C27U C55U A70U | 0.504 |
| U28C A40C G56C A65G | ≤ 0.5 |
| C27A U35A A43U | ≤ 0.5 |

| Variant | yeast fitness |
| --- | --- |
| U28A C30U A37C G41C | 0.542 |
| C27U C30U C34G A37C A69C | ≤ 0.5 |
| C27A U59C A69U | 0.713 |
| U28C G52C A65C | 0.596 |
| U28A U35A | 0.584 |
| C27U U54G A65C | ≤ 0.5 |
| U28A C30G U59C | ≤ 0.5 |
| C27U C33U C66U | 0.536 |
| C27U C29G | 0.58 |
| C27U G38A C55A | ≤ 0.5 |
| C27G A42U G48A | ≤ 0.5 |
| U28A C34U A37U A45U A57G C61U | ≤ 0.5 |
| C27G A37C A57C | ≤ 0.5 |
| C27G U64C | 0.693 |
| U26C C46A U47G G50A | 0.541 |
| C27A U28C C29G C61A | 0.664 |
| C27U C30G | 0.624 |
| U28A C31G G48A G51C C55G | 0.523 |
| C27U C34U U47C U53G A69U | ≤ 0.5 |
| C27A C66G A70C | ≤ 0.5 |
| C27G G58A | 0.698 |
| C27U G38A U59G U64C A65U | ≤ 0.5 |
| U26G G50C A57G | 0.529 |
| C27G A42G C60A | ≤ 0.5 |

| Variant | yeast fitness |
| --- | --- |
| C27U U28G A40C G51A | 0.543 |
| C27U G51C C55A A65C | ≤ 0.5 |
| C27G G52A | 0.941 |
| U28A A45G A69C | ≤ 0.5 |
| C27A A36G U53A A70G | ≤ 0.5 |
| C27A A37U A70U | 0.548 |
| U28G A40U | 0.843 |
| C27G U32A C34A C55A | ≤ 0.5 |
| C27G C62U A65U | 0.554 |
| U28C G39A A40U A42G | ≤ 0.5 |
| U28A C33G C49G G50U | ≤ 0.5 |
| U26C C30G A43U G50A | ≤ 0.5 |
| C27G G58C U59C G63A | ≤ 0.5 |
| U26C C33G U59C | 0.515 |
| U28C A65U | 0.855 |
| C27U A43U C55U | 0.592 |
| C27U C46U A57G | 0.679 |
| U26C C33G A36G A42C C49G G58C C62G | ≤ 0.5 |
| C27U C46U G48A A70C | 0.669 |
| U28C U35G A36C A65G C66A | ≤ 0.5 |
| C27U G41C U53A C62U | ≤ 0.5 |
| C27U C62G | 0.669 |
| U26G U28A A43G C61U G67A | 0.599 |
